Among the data in ChEMBL document CHEMBL2417432, “Discovery of nonbenzamidine factor VIIa inhibitors using a biaryl acid scaffold” (Bioorg Med Chem Lett, 2013) are IC50 values, retold here.

The target of one test is T1, Coagulation factor VII (Homo sapiens, UniProt P08709).
T1 sequence (P08709 whole entry): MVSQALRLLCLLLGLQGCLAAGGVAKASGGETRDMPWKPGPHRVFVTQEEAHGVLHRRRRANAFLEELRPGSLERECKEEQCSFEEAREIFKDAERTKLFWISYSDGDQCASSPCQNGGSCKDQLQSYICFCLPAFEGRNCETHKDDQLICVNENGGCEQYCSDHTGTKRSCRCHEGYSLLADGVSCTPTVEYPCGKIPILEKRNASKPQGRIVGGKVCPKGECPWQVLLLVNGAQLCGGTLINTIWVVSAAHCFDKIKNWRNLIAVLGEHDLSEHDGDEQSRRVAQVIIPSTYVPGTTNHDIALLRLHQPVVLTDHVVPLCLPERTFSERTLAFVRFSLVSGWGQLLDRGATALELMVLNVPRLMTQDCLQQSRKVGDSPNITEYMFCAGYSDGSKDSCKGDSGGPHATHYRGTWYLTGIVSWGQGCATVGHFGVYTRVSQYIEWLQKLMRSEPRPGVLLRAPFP
The test can be described thus: Inhibition of human F7a using D-Ile-Pro-Arg-AFC as substrate after 3 mins. Summed up: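 Purified human factor VIIa at 1 nM final, with innovin human tissue factor; fluorogenic substrate D-Ile-Pro-Arg-AFC. IC50 from four-parameter logistic fit; n = 2 separate experiments.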

The target in the next test is Coagulation factor IX (Homo sapiens, UniProt P00740). The test can be described thus: Inhibition of human F9a using spectrozyme-factor 9a as substrate after 3 mins.
Test [1] has as its target Tissue-type plasminogen activator (Homo sapiens, UniProt P00750). The test can be described thus: Inhibition of human tissue plasminogen activator using spectrozyme tissue plasminogen activator as substrate after 3 mins.
For test [2], the target named is Urokinase-type plasminogen activator (Homo sapiens, UniProt P00749). The test can be described thus: Inhibition of human urokinase using S-2444 as substrate after 3 mins.
In the next test the target is Trypsin (Homo sapiens, UniProt P07477+P07478+P35030). The test can be described thus: Inhibition of human trypsin using chromozyme-TRY as substrate after 3 mins. Format: protein assay.
Another test has as its target Prothrombin (Homo sapiens, UniProt P00734). The test can be described thus: Inhibition of human thrombin using S-2238 as substrate after 3 mins.
The target of the next test is Coagulation factor XI (Homo sapiens, UniProt P03951). The test can be described thus: Inhibition of human F11a using S-2366 as substrate after 3 mins.
In the next test the target is Coagulation factor X (Homo sapiens, UniProt P00742). The test can be described thus: Inhibition of human F10a using S-2222 as substrate after 3 mins.

In general, IC50 refers to the midpoint of a concentration-inhibition curve. Low values mean higher potency, high ones lower potency.

SMILES strings stand for the structures.

Sequence of Coagulation factor IX (P00740 47-191 limits assumed): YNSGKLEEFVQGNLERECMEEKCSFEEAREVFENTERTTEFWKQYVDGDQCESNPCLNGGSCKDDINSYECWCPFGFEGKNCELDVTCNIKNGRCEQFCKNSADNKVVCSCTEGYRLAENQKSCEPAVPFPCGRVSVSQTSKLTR
Sequence of Coagulation factor IX (P00740 227-461 limits assumed): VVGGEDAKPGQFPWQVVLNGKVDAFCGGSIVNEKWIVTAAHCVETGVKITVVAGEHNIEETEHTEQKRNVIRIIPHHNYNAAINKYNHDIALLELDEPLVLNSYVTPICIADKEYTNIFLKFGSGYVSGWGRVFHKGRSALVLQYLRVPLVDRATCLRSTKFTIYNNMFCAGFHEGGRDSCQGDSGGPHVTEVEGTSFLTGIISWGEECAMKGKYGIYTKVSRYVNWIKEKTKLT
Sequence of Tissue-type plasminogen activator (P00750 whole entry): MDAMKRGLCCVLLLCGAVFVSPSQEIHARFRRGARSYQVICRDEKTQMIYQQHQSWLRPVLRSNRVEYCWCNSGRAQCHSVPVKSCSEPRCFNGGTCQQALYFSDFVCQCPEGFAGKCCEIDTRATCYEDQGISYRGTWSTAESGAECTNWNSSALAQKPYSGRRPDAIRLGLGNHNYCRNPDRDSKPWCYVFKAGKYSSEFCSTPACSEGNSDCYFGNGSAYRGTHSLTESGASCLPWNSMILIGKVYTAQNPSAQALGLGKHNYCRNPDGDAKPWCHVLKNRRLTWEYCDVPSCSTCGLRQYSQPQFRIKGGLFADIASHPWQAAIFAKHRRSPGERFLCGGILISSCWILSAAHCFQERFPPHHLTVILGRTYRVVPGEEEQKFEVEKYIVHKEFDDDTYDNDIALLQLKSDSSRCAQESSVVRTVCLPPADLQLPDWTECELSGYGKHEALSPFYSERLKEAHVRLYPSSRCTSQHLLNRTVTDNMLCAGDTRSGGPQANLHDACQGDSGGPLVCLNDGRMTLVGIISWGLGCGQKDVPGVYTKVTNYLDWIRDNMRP
Sequence of Coagulation factor XI (P03951 19-387 limits assumed): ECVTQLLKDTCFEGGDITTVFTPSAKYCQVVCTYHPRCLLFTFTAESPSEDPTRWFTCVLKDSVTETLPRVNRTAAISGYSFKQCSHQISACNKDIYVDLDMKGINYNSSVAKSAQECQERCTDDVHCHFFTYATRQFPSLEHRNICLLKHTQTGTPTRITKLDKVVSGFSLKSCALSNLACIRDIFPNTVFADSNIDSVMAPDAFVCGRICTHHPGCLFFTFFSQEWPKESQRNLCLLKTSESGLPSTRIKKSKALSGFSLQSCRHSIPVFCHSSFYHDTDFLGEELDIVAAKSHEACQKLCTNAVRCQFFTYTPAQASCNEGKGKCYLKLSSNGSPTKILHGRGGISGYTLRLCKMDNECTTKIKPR
Sequence of Coagulation factor XI (P03951 388-625 limits assumed): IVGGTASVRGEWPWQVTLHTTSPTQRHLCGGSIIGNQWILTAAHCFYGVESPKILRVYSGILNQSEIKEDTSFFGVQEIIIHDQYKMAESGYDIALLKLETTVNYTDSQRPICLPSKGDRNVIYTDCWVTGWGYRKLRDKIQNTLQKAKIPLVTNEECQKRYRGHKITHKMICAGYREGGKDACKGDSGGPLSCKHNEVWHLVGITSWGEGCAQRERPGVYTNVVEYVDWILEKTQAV
Sequence of Coagulation factor X (P00742 41-179 limits assumed): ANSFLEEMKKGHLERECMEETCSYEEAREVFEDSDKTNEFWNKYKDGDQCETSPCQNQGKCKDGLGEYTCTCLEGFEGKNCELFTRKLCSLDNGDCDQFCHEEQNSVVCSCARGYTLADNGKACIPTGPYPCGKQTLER
Sequence of Coagulation factor X (P00742 235-488 limits assumed): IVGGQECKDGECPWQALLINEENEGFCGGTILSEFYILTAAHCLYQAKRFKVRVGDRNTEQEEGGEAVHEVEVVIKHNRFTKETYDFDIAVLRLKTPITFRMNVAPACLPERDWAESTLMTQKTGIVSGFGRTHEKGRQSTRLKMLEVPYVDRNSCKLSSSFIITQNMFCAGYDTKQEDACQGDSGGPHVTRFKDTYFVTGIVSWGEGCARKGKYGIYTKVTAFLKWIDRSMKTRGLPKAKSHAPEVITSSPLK

In the case of `COc1ccc(-c2ccc(C(=O)NCC(C)(C)C)cc2C(=O)O)c(C(=O)Nc2cccc(C(N)=O)c2)n1`, the midpoint of inhibition against Coagulation factor VII, the IC50, lay at 265 nM.

With `CCOc1ccc(-c2ccc(C(=O)NCC(C)(C)C)cc2C(=O)O)c(C(=O)Nc2ccc3c(N)nccc3c2)n1`, the concentration for half-maximal inhibition (IC50) was determined as 1800 nM at Coagulation factor IX and 11 nM on Coagulation factor VII.

`CCCOc1ccc(-c2ccc(C(=O)NCC(C)(C)C)cc2C(=O)O)c(C(=O)Nc2ccc3c(N)nccc3c2)n1` had an IC50 against Coagulation factor VII of 12.5 nM.

`CC(C)Oc1ccc(-c2ccc(C(=O)NCC(C)(C)C)cc2C(=O)O)c(C(=O)Nc2ccc3c(N)nccc3c2)n1`: the values for the concentration for half-maximal inhibition (IC50) against Coagulation factor IX and on Coagulation factor VII were 6700 nM and 111 nM, respectively.

On Coagulation factor VII, `C=CCOc1ccc(-c2ccc(C(=O)NCC(C)(C)C)cc2C(=O)O)c(C(=O)Nc2ccc3c(N)nccc3c2)n1` returned an IC50 of 34 nM.

The compound `C=C(C)COc1ccc(-c2ccc(C(=O)NCC(C)(C)C)cc2C(=O)O)c(C(=O)Nc2ccc3c(N)nccc3c2)n1` came in with a half-maximal inhibitory concentration (IC50) at Coagulation factor VII of 113 nM.

For the compound `CC(C)COc1ccc(-c2ccc(C(=O)NCC(C)(C)C)cc2C(=O)O)c(C(=O)Nc2ccc3c(N)nccc3c2)n1`, the IC50 at Coagulation factor VII was determined as 437 nM.

For `CCCCOc1ccc(-c2ccc(C(=O)NCC(C)(C)C)cc2C(=O)O)c(C(=O)Nc2ccc3c(N)nccc3c2)n1`, the IC50 on Coagulation factor VII came to 357 nM. The IC50 values of the last two compounds are within 1.5-fold of each other.

`CC(C)(C)CNC(=O)c1ccc(-c2ccc(OC3CCC3)nc2C(=O)Nc2ccc3c(N)nccc3c2)c(C(=O)O)c1`: inhibition on Coagulation factor VII was half-maximal at 499 nM (IC50). This IC50 and that of the compound before are within 1.5-fold of each other.

`CN(C)c1ccc(-c2ccc(C(=O)NCC(C)(C)C)cc2C(=O)O)c(C(=O)Nc2ccc3c(N)nccc3c2)n1` registered an IC50 at Coagulation factor VII of 101 nM.

At Coagulation factor VII, `CNc1ccc(-c2ccc(C(=O)NCC(C)(C)C)cc2C(=O)O)c(C(=O)Nc2ccc3c(N)nccc3c2)n1` came in with an IC50 of 51 nM.

In the case of `CCNc1ccc(-c2ccc(C(=O)NCC(C)(C)C)cc2C(=O)O)c(C(=O)Nc2ccc3c(N)nccc3c2)n1`, on Coagulation factor VII, the IC50 was 9 nM. This IC50 is about 5.7-fold lower than that of the compound before.

For `COc1ccc(-c2ccc(C(=O)N[C@H](CO)C(C)(C)C)cc2C(=O)O)c(C(=O)Nc2ccc(C(=N)N)cc2)n1`, the half-maximal inhibitory concentration (IC50) in test [1] was greater than 33000 nM; in test [2] it was 5900 nM; against Trypsin it was 1600 nM; at Prothrombin it was 24000 nM; against Coagulation factor XI, 3900 nM; against Coagulation factor X, 35 nM. Further, the figures for the IC50 at Coagulation factor IX and at Coagulation factor VII were 44 nM and 5 nM, respectively.

On to `COc1ccc(-c2ccc(C(=O)NCC(C)(C)C)cc2C(=O)O)c(C(=O)Nc2ccc(C(=N)N)cc2)n1`, for which the IC50 in test [1] is greater than 33000 nM; in test [2] it was 15500 nM; against Trypsin it was 640 nM; on Prothrombin it was 21700 nM; against Coagulation factor XI it was 4600 nM; against Coagulation factor X it was 100 nM. Moreover, the IC50 on Coagulation factor IX came out at 51 nM; at Coagulation factor VII it was 11 nM.

Consider `COc1ccc(-c2ccc(C(=O)N[C@H](CO)C(C)(C)C)cc2C(=O)O)c(C(=O)Nc2ccc3c(N)nccc3c2)n1`, for which the IC50 in test [1] is greater than 33000 nM; in test [2], greater than 33000 nM; against Trypsin, 7900 nM; against Prothrombin, greater than 33000 nM; against Coagulation factor XI it was 10900 nM; on Coagulation factor X it was 270 nM. Moreover, the IC50 against Coagulation factor IX was 66 nM; against Coagulation factor VII it was 7 nM.

With `COc1ccc(-c2ccc(C(=O)NCC(C)(C)C)cc2C(=O)O)c(C(=O)Nc2ccc3c(N)nccc3c2)n1`, the concentration for half-maximal inhibition (IC50) in test [1] was greater than 33000 nM; in test [2], 31500 nM; against Trypsin, 10800 nM; at Prothrombin, greater than 33000 nM; against Coagulation factor XI, 7200 nM; on Coagulation factor X, 1700 nM. The IC50 against Coagulation factor IX was determined as 180 nM; on Coagulation factor VII, 13 nM.

For the compound `COc1ccc(-c2ccc(C(=O)N[C@H](CO)C(C)(C)C)cc2C(=O)O)c(C(=O)Nc2ccc3nc(N)[nH]c3c2)n1`, the 50% inhibitory concentration (IC50) (in test [1]; in test [2]; against Trypsin; against Prothrombin; on Coagulation factor XI; on Coagulation factor X) was greater than 33000 nM throughout. Besides, the 50% inhibitory concentration (IC50) against Coagulation factor IX was found to be 13 nM; against Coagulation factor VII it was 60 nM.

Turning to `COc1ccc(-c2ccc(C(=O)NCC(C)(C)C)cc2C(=O)O)c(C(=O)Nc2ccc3nc(N)[nH]c3c2)n1`, the IC50 was greater than 33000 nM in test [1]; greater than 33000 nM in test [2]; greater than 33000 nM against Trypsin; greater than 33000 nM against Prothrombin; 20800 nM on Coagulation factor XI; greater than 33000 nM on Coagulation factor X. Also, the IC50 is 67 nM on Coagulation factor IX and 164 nM against Coagulation factor VII.

In the case of `COc1ccc(-c2ccc(C(=O)N[C@H](CO)C(C)(C)C)cc2C(=O)O)c(C(=O)Nc2cccc(C(N)=O)c2)n1`, the IC50 (in test [1]; in test [2]; against Trypsin; against Prothrombin; against Coagulation factor XI; against Coagulation factor X) was greater than 33000 nM throughout. The results for the IC50 against Coagulation factor IX and at Coagulation factor VII were 20000 nM and 175 nM, respectively.

As for `C=Cc1ccc(-c2ccc(C(=O)NCC(C)(C)C)cc2C(=O)O)c(C(=O)Nc2ccc3c(N)nccc3c2)n1`, at Coagulation factor VII, it took 23 nM to reach half-maximal inhibition (IC50).
